# From ChEMBL document CHEMBL4138152, “Exploring the tetrahydroisoquinoline thiohydantoin scaffold blockade the androgen receptor as potent anti-prostate cancer agents” (Eur J Med Chem, 2018)
# Activity calls are given as the source filed them. The calls are words filed in the database; no cut-off is given here.
# Assays:
# [1] = Clearance in rat administered via gavage by HPLC-MS/MS method; format: ADME, organism-based; conditions: in vivo, po
# How it was run: (§1)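 Rats 180–220 g, n = 3 per group; compound dissolved in water, single gavage dose of 5.0 mg/kg. Plasma quantified by HPLC-MS/MS. Parameters derived from mean plasma concentration by noncompartmental analysis.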
# [2] = Tmax in rat administered via gavage by HPLC-MS/MS method; format: ADME, organism-based; conditions: in vivo, po; how it was run: as §1
# [3] = Elimination half life in rat administered via gavage by HPLC-MS/MS method; format: ADME, organism-based; conditions: in vivo, po, read-out: beta t1/2 (converted); how it was run: as §1
# LNCaP = assay: Antiproliferative activity against human LNCAP cells after 3 days by MTT assay; format: functional, cell-based; conditions: 72 h
# How it was run: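 LNCaP cells kept in RPMI-1640 with 10% FBS, 37 °C, 5% CO2. Seeded at 10,000 cells/well and left 24 h. Serial dilutions of compound or DMSO added, then 3 d incubation. MTT (5 mg/mL) added for 4 h, crystals dissolved in DMSO, absorbance read at 492 nm. Triplicate or more; IC50 reported as mean.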
# [4] = AUC (0 to t) in rat administered via gavage by HPLC-MS/MS method; format: ADME, organism-based; conditions: in vivo, po; how it was run: as §1
# Androgen receptor = molecular target: T1, Androgen receptor (Homo sapiens, UniProt P10275); format: cell-based
# T1 sequence (P10275 whole entry): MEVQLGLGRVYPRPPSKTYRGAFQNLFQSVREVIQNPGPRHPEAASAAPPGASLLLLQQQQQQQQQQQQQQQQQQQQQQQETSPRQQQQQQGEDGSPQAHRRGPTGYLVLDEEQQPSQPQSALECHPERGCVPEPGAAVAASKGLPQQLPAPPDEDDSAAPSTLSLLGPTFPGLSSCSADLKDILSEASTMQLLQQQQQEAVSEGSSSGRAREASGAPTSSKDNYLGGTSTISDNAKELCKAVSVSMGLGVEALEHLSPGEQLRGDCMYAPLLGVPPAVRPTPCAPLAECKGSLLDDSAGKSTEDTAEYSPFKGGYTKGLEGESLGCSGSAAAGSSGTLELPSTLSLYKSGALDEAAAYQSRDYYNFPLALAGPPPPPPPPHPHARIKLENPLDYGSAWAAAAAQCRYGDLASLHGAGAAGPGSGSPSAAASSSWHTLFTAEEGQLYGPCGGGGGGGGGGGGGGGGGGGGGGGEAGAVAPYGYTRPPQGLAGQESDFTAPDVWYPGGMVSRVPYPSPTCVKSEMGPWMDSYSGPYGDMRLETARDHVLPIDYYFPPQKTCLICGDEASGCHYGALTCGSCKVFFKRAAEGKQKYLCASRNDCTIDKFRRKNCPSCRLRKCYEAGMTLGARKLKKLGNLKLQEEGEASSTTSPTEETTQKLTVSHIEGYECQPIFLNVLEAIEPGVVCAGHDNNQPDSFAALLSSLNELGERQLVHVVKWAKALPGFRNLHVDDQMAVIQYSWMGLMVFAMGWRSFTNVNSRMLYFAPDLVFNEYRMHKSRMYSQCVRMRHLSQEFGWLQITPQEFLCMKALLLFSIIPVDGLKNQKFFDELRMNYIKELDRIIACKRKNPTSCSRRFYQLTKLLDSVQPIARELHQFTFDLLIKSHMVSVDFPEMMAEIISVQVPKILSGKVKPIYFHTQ
# [5] = Cmax in rat administered via gavage by HPLC-MS/MS method; format: ADME, organism-based; conditions: in vivo, po; how it was run: as §1
# DU-145 = assay: Antiproliferative activity against human DU145 cells after 3 days by MTT assay; format: functional, cell-based; conditions: DU-145, 72 h
# How it was run: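 DU145 cells kept in RPMI-1640 with 10% FBS, 37 °C, 5% CO2. Seeded at 7,000 cells/well and left 24 h. Serial dilutions of compound or DMSO added, then 3 d incubation. MTT (5 mg/mL) added for 4 h, formazan dissolved in DMSO, absorbance read at 492 nm. Triplicate or more; IC50 reported as mean.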
# [6] = molecular target: T2, Androgen receptor (Homo sapiens) (UniProt P10275); conditions: at 10 µM
# T2 sequence (whole entry): T1 sequence (P10275 whole entry)
# [7] = molecular target: T2, Androgen receptor (Homo sapiens); conditions: at 10 µM; remark: listed apart in the source
Structure (SMILES),CL/F [1] [mL/min/kg],Tmax [2] [h],half-life [3] [h],IC50 (LNCaP) [µM],AUC(0-t) [4] [ng·h/mL],IC50 (Androgen receptor) [µM],Cmax [5] [ng/mL],IC50 (DU-145) [µM],inhibition [6],inhibition [7]
N#Cc1ccc(N2C(=O)C3Cc4ccccc4N3C2=S)cc1C(F)(F)F (stereo unspecified),26.5,2,10.4,15.3,2860,18.7,452,–,–,–
CCCOc1ccc2c(c1)CN1C(=S)N(c3ccc(C#N)c(C(F)(F)F)c3)C(=O)C1C2 (stereo unspecified),–,–,–,11.6,–,–,–,62.3,54%,–
N#Cc1ccc(N2C(=O)C3Cc4ccc([N+](=O)[O-])cc4CN3C2=S)cc1C(F)(F)F (stereo unspecified),–,–,–,43,–,–,–,> 200,59.8%,–
CCC(=O)Nc1ccc2c(c1)CN1C(=S)N(c3ccc(C#N)c(C(F)(F)F)c3)C(=O)C1C2 (stereo unspecified),–,–,–,19.5,–,–,–,> 200,4.5%,–
COc1c(Br)cc2c(c1Br)CN1C(=S)N(c3ccc(C#N)c(C(F)(F)F)c3)C(=O)C1C2 (stereo unspecified),–,–,–,19.1,–,–,–,33.8,4.6%,–
CC(C)(C)C(=O)Nc1ccc2c(c1)CN1C(=S)N(c3ccc(C#N)c(C(F)(F)F)c3)C(=O)C1C2 (stereo unspecified),–,–,–,21.2,–,–,–,83.2,inactive,–
CNC(=O)c1cc2c(cc1F)CC1C(=O)N(c3ccc(C#N)c(C(F)(F)F)c3)C(=S)N1C2 (stereo unspecified),–,–,–,28.1,–,–,–,> 200,47.1%,–
CC(=O)Nc1ccc2c(c1)CN1C(=S)N(c3ccc(C#N)c(C(F)(F)F)c3)C(=O)C1C2 (stereo unspecified),–,–,–,83.8,–,–,–,> 200,25%,–
N#Cc1ccc(N2C(=O)C3Cc4ccc(OC5CCCCC5)cc4CN3C2=S)cc1C(F)(F)F (stereo unspecified),–,–,–,8.5,–,–,–,98.1,61.6%,–
N#Cc1ccc(N2C(=O)C3Cc4cc(I)c(O)c(I)c4CN3C2=S)cc1C(F)(F)F (stereo unspecified),–,–,–,16.3,–,–,–,22.1,27.3%,–
CCOC(=O)CCCOc1c(Br)cc2c(c1Br)CN1C(=S)N(c3ccc(C#N)c(C(F)(F)F)c3)C(=O)C1C2 (stereo unspecified),–,–,–,6.3,–,–,–,21.9,inactive,–
CC(C)COc1ccc2c(c1)CN1C(=S)N(c3ccc(C#N)c(C(F)(F)F)c3)C(=O)C1C2 (stereo unspecified),–,–,–,10.6,–,–,–,52.6,61.5%,–
N#Cc1ccc(N2C(=O)C3Cc4cc(Cl)c(O)c(Cl)c4CN3C2=S)cc1C(F)(F)F (stereo unspecified),–,–,–,14,–,–,–,17.1,36%,–
N#Cc1ccc(N2C(=O)C3Cc4cc([N+](=O)[O-])ccc4CN3C2=S)cc1C(F)(F)F (stereo unspecified),–,–,–,56.4,–,–,–,> 200,inactive,–
CC(C)Oc1ccc2c(c1)CN1C(=S)N(c3ccc(C#N)c(C(F)(F)F)c3)C(=O)C1C2 (stereo unspecified),–,–,–,8.6,–,–,–,91.6,45.4%,–
N#Cc1ccc(N2C(=O)C3Cc4ccc(O)cc4CN3C2=S)cc1C(F)(F)F (stereo unspecified),–,–,–,50.7,–,–,–,> 200,85.7%,–

Structure (SMILES),CL/F [1] [mL/min/kg],Tmax [2] [h],half-life [3] [h],IC50 (LNCaP) [µM],AUC(0-t) [4] [ng·h/mL],IC50 (Androgen receptor) [µM],Cmax [5] [ng/mL],IC50 (DU-145) [µM],inhibition [6],inhibition [7]
CCOc1ccc2c(c1)CN1C(=S)N(c3ccc(C#N)c(C(F)(F)F)c3)C(=O)C1C2 (stereo unspecified),–,–,–,22.6,–,–,–,40.9,47.1%,–
CNC(=O)c1ccc(N2C(=S)N(c3ccc(C#N)c(C(F)(F)F)c3)C(=O)C2(C)C)cc1F [ENZALUTAMIDE],–,–,–,12.5,–,–,–,46.1,–,–
CC12Cc3ccccc3CN1C(=S)N(c1ccc(C#N)c(C(F)(F)F)c1)C2=O (stereo unspecified),–,–,–,65.3,–,–,–,> 200,26.2%,–
N#Cc1ccc(N2C(=O)C3Cc4ccc(N)cc4CN3C2=S)cc1C(F)(F)F (stereo unspecified),–,–,–,18.9,–,–,–,89.7,37.8%,–
N#Cc1ccc(N2C(=O)C3Cc4cc(N)ccc4CN3C2=S)cc1C(F)(F)F (stereo unspecified),–,–,–,73,–,–,–,> 200,14.2%,–
CNC(=O)c1cc2c(cc1F)CC1C(=O)N(c3ccc(C#N)c(F)c3)C(=S)N1C2 (stereo unspecified),–,–,–,116,–,–,–,85.4,26.7%,–
N#Cc1ccc(N2C(=O)C3Cc4cc(Br)c(O)c(Br)c4CN3C2=S)cc1C(F)(F)F (stereo unspecified),–,–,–,11.1,–,–,–,11.4,6.1%,–
N#Cc1ccc(N2C(=O)C3Cc4ccccc4CN3C2=S)cc1C(F)(F)F (stereo unspecified),20.5,2,5.13,31.1,3860,–,387,> 200,89%,–
CCCC(=O)Nc1ccc2c(c1)CN1C(=S)N(c3ccc(C#N)c(C(F)(F)F)c3)C(=O)C1C2 (stereo unspecified),–,–,–,10.8,–,–,–,> 200,45.5%,–
COc1ccc2c(c1)CN1C(=S)N(c3ccc(C#N)c(C(F)(F)F)c3)C(=O)C1C2 (stereo unspecified),–,–,–,100,–,–,–,60.4,inactive,–
CS(=O)(=O)Nc1ccc2c(c1)CN1C(=S)N(c3ccc(C#N)c(C(F)(F)F)c3)C(=O)C1C2 (stereo unspecified),–,–,–,31.1,–,–,–,> 200,13.6%,–
N#Cc1ccc(N2C(=O)C3Cc4ccccc4CN3C2=S)cc1F (stereo unspecified),–,–,–,70.3,–,–,–,37.1,inactive,–
CCOC(=O)Nc1cc2c(cc1F)CC1C(=O)N(c3ccc(C#N)c(C(F)(F)F)c3)C(=S)N1C2 (stereo unspecified),2.43,4,24.7,13.4,30000,7.39,2290,> 200,85.1%,Active
CCOC(=O)CCCOc1ccc2c(c1)CN1C(=S)N(c3ccc(C#N)c(C(F)(F)F)c3)C(=O)C1C2 (stereo unspecified),–,–,–,18.8,–,–,–,15.4,43.9%,–
CCCCS(=O)(=O)Nc1ccc2c(c1)CN1C(=S)N(c3ccc(C#N)c(C(F)(F)F)c3)C(=O)C1C2 (stereo unspecified),–,–,–,3.12,–,–,–,> 200,29.5%,–
CCOC(=O)Nc1ccc2c(c1)CN1C(=S)N(c3ccc(C#N)c(C(F)(F)F)c3)C(=O)C1C2 (stereo unspecified),9.5,2,34.4,6.3,7030,–,641,90.1,45.4%,–
